TRPC4 agonist: opens the mouse TRPC4 cation channel; Q9QUQ5; HEK293 TRPC4beta/mu-opioid, Fluo4 calcium fluorescence; hits give high values; B-score at 10 µM; actives 0.49% (n = 310,000);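 active = B-score above 5 SD of library B-scores, and initial fluorescence ratio not above library mean plus 5 SD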;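 note: positive B-score marks a calcium rise read as TRPC4 activation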
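System – HEK293 cells stably co-expressing mouse TRPC4beta and mu-opioid receptor · Signal – Fluo4 calcium-sensitive dye fluorescence, kinetic, 1 Hz baseline · Benchmarks – buffer (low) and maximal DAMGO (high) · Read-out – B score of integrated fluorescence ratio per well · Incubation – dye loading 45 min room temperature, 110 s kinetic read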
TRPC4 potent: allosteric potentiators of mouse TRPC4 channel | Q9QUQ5 | HEK293 TRPC4beta/mu-opioid, DAMGO EC20, Fluo-4 Ca2+ flux; hits give high values | B-score at 10 µM | actives 0.42% (n = 310,000) | AID 2227;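 active = B-score of calcium response area above 5 SD of library B-scores, with initial fluorescence ratio within 5 SD of library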;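 note: B-score of integrated fluorescence ratio over time as area under calcium response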
TRPC6 inhibitor: blocks the mouse TRPC6 cation channel; actives 1.1% (n = 310,000); HEK293-TRPC6, membrane potential dye, ACh-evoked depolarization; hits give low values; B-score at 10 µM; Q61143;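 active = B-score under library mean minus 3 SD, initial fluorescence not abnormally high, positive integrated signal ratio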;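 note: B-score derived from integrated fluorescence ratio over the kinetic read; more negative B-score means stronger inhibition of depolarization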
Kir21 inh: blocks the mouse Kir2.1 inward-rectifier potassium channel; P35561; HEK293-Kir2.1, FluxOR thallium flux fluorescence; hits give low values; B-score at 10 µM; actives 0.85% (n = 310,000);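 active = fluorescence ratio B-score at or below minus 3 SD of library scores, with starting-brightness B-score within 2 SD, cut at about -4.2 in these data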;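 note: channel flux triggered by added potassium and thallium sulfate stimulus; B-score of peak minus minimum fluorescence over baseline after thallium stimulus; more negative B-score means stronger Kir2.1 block with less thallium influx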
TRPC4 inh: inhibitors of mouse TRPC4 channel. Q9QUQ5. HEK293 TRPC4beta/mu-opioid, DAMGO-evoked Fluo4 calcium flux; hits give low values. B-score at 10 µM. actives 0.39% (n = 300,000). AID 2247;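 active = B-score over 3 SD under the library average, no early fluorescence shift, positive overall ratio signal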
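Assay system: HEK293 cells with stable TRPC4beta plus mu-opioid receptor expression; Probe or stimulus: DAMGO in two steps, submaximal then maximal; Dosing: single-point compound dosing; Measured by: Fluo4 calcium-dye fluorescence, kinetic read; Read-out basis: B score from integrated Fluo4 fluorescence ratio.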
TRPC6 activator: activators of mouse TRPC6 channel. Q61143. HEK293-TRPC6 membrane potential dye fluorescence; hits give high values. B-score at 10 µM. actives 0.13% (n = 310,000);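 active = B-score of the integrated fluorescence ratio above library mean plus 3 SD, and starting fluorescence ratio within library mean plus 5 SD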;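 note: higher score means more depolarization so channel activation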
TRPC4 spec 2: second check of whether TRPC6 inhibitors also affect mouse TRPC4; AID 2776; shares compounds with TRPC6 inhibitor; inhibition, % at 10 µM; actives 42% (n = 920); HEK293 TRPC4/MOR, membrane potential dye fluorescence; channel activated by saturating DAMGO dose;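 active = compounds whose fluorescence signal differed from control wells by over 3 SD, either direction, in both duplicate plates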
TRPC4 spec: selectivity of TRPC6 inhibitors: effect on mouse TRPC4; shares compounds with TRPC6 inhibitor; HEK293 TRPC4/mu-opioid, membrane potential fluorescence; activity change, negative = inhibition, % at 10 µM; actives 61% (n = 920); AID 2777;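 active = rise or fall in signal beyond 3 SD of buffer-only wells in both replicate plates, either sign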;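 note: integrated kinetic ratio of fluorescence range over baseline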
HEK293 MPD ctr 2-1: parental HEK293 nonspecific activity of TRPC6 inhibitors, second screen; shares compounds with TRPC6 inhibitor; parental HEK293 membrane potential dye fluorescence; maximal acetylcholine challenge after compound addition; signal change vs control, % at 10 µM; actives 31% (n = 920); AID 2779;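 active = membrane potential signal moving either way by over 3 SD of the maximum-effect control, in both duplicate plates, meaning non-specific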
HEK293 MPD ctr-1: checks TRPC6 inhibitor effects in parental HEK293 cells. shares compounds with TRPC6 inhibitor. parental HEK293 membrane potential dye fluorescence. membrane potential signal change, % at 10 µM. actives 60% (n = 920);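 active = membrane potential signal shifting up or down by more than 3 SD of buffer-only wells, on both duplicate plates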
HEK293 MPD ctr-2: parental HEK293 nonspecific activity of TRPC6 modulators. shares compounds with TRPC6 inhibitor. membrane potential dye fluorescence. membrane potential signal change, % at 10 µM. actives 51% (n = 2,400). AID 488924;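 active = membrane potential signal moves up or down beyond 5 SD from buffer-only wells, on both duplicate plates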
HEK293 MPD ctr 2-2: parental HEK293 nonspecific activity of TRPC6 modulators, second screen; shares compounds with TRPC6 inhibitor; membrane potential dye fluorescence; after compound, maximal acetylcholine stimulation; inhibition, % at 10 µM; actives 14% (n = 2,400);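 active = membrane potential signal drops by more than 5 SD from the mean control signal, in both duplicate plates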;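 note: plate controls were acetylcholine ECmax control wells for no effect and buffer only wells for full effect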
TRPC4 ctr mod: mouse TRPC4 off-target activity of TRPC6 modulators. shares compounds with TRPC6 inhibitor. HEK293 TRPC4/mu-opioid, membrane potential fluorescence. percent change from control (negative = decrease, positive = increase), % at 10 µM. actives 69% (n = 2,400). AID 488927;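 active = membrane potential signal moved up or down beyond 5 SD of buffer control wells, in both duplicate plates, actives on both sides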;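 note: plate controls were assay buffer wells for no effect and DAMGO maximal-effect wells for full effect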
TRPC4 ctr inh 2: second selectivity test of TRPC6 modulators against mouse TRPC4 | HEK293 TRPC4/mu-opioid, membrane potential dye fluorescence; stimulated with maximal-effect DAMGO | inhibition, % at 10 µM | actives 55% (n = 2,400) | shares compounds with TRPC6 inhibitor;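 active = drop in membrane potential signal beyond 5 SD of the control wells in both duplicate plates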;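 note: TRPC4 counter screen for TRPC6 hits run under conditions tuned for TRPC6 not TRPC4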
TRPC6 block conf: confirmation of mouse TRPC6 inhibitors | shares compounds with TRPC6 inhibitor | HEK293-TRPC6, membrane potential dye, ACh-evoked depolarization | inhibition, % at 10 µM | actives 43% (n = 3,300) | AID 488960;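 active = fluorescence ratio falls more than 5 SD below the full-stimulation control mean, in both duplicate runs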;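 note: integrated fluorescence ratio of peak minus minimum over baseline after agonist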
TRPC6 act confirm: confirmation of mouse TRPC6 activators; AID 488961; shares compounds with TRPC6 inhibitor; HEK293-TRPC6 membrane potential dye fluorescence, FDSS; activation, % at 10 µM; actives 11% (n = 2,800);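 active = ratio signal rise beyond 5 SD above unstimulated control wells' mean, seen in both duplicate runs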;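 note: plate controls were buffer EC0 wells for no effect and acetylcholine ECmax response for full effect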
An asterisk follows results filed as active; i = inactive; nt = not tested or not shown; + = active, no number. This is a sample that favours compounds with a hit; in the whole collection about 2.9% have one here.

SMILES	TRPC4 agonist	TRPC4 potent	TRPC6 inhibitor	Kir21 inh	TRPC4 inh	TRPC6 activator	TRPC4 spec 2	TRPC4 spec	HEK293 MPD ctr 2-1	HEK293 MPD ctr-1	HEK293 MPD ctr-2	HEK293 MPD ctr 2-2	TRPC4 ctr mod	TRPC4 ctr inh 2	TRPC6 block conf	TRPC6 act confirm
Cc1c(/C=N/Nc2nc3ccccc3[nH]2)c2ccccc2n1C	i	i	-14.7*	-2.41	i	i	nt	nt	nt	nt	-192.5%*	74.0%*	-40.0%*	97.0%*	68.0%*	i
Fc1ccccc1N1CCN(C2CCN(Cc3c[nH]c4ccccc34)CC2)CC1	i	i	-5.25*	-1.98	i	i	nt	nt	nt	nt	148.5%*	i	19.0%*	58.5%*	i	nt
O=C(NCc1ccccc1)c1c[nH]c2ccc(S(=O)(=O)Nc3ccc4c(c3)OCCO4)cc2c1=O	i	i	-5.21*	1.68	i	i	nt	nt	nt	nt	i	i	i	i	i	i
Cc1nnc(-c2ccccc2)c(=O)n1/N=C/c1c(O)ccc2ccccc12	i	i	-7.35*	0.57	i	i	68.0%*	23.1%*	-242.0%*	8.7%*	nt	nt	nt	nt	80.5%*	nt
NS(=O)(=O)c1ccc(CCNC(=O)c2ccc[nH]c2=S)cc1	i	i	i	0.05	i	i	nt	nt	nt	nt	nt	nt	nt	nt	nt	nt
COc1ccccc1C1c2ccc3ccccc3c2Oc2ncn(CCCO)c(=N)c21 (stereo not drawn)	i	i	i	-2.5	i	i	nt	nt	nt	nt	nt	nt	nt	nt	nt	nt
O=C(Nc1ccc(F)cc1)c1ccccc1Oc1ccc(C(F)(F)F)cc1[N+](=O)[O-]	i	i	-5.34*	0.9	i	i	nt	nt	nt	nt	i	i	i	35.0%*	i	i
CCOC(=O)c1cnc2c(ccc3ccccc32)c1NCCCN(C)C	i	i	-6.42*	0.53	i	i	nt	nt	nt	nt	i	70.0%*	i	55.5%*	48.0%*	i
CCC(Oc1cc(Cl)ccc1Cl)C(=O)N1CCCN(C)CC1 (stereo not drawn)	i	i	i	-0.42	i	i	nt	nt	nt	nt	nt	nt	nt	nt	nt	nt
CNC(=O)c1ccccc1NC(=O)C1CC(=O)N(C(C)C)C1 (stereo not drawn)	i	i	i	0.45	i	i	nt	nt	nt	nt	nt	nt	nt	nt	nt	nt
CCCCn1c(N)c(N(CCOC)C(=O)c2ccc(C)c(S(=O)(=O)N3CCCCC3)c2)c(=O)[nH]c1=O	i	i	-5.76*	0.45	i	i	nt	nt	nt	nt	i	i	i	i	i	i
CC(C)=CCCC(C)CN1CCC(n2nccc2NC(=O)c2ccc3c(c2)OCO3)CC1 (stereo not drawn)	i	i	-7.35*	-0.09	i	i	36.0%*	6.8%*	267.5%*	10.1%*	nt	nt	nt	nt	56.0%*	i
C(=C\n1nnc2ccccc21)/c1ccc[nH]1	i	i	i	-0.01	i	i	nt	nt	nt	nt	nt	nt	nt	nt	nt	nt
c1cncc(CNc2ncnc3sccc23)c1	44*	i	i	-1.04	i	27.5*	nt	nt	nt	nt	i	i	i	i	i	i
Cc1ccc(S(=O)(=O)N2CCCOC2CNC(=O)C(=O)NCc2ccc3c(c2)OCO3)cc1 (stereo not drawn)	i	i	i	-0.12	i	i	nt	nt	nt	nt	nt	nt	nt	nt	nt	nt
Cc1ccc(SCCNC(=S)Nc2ccc(C)c(C)c2)cc1	i	i	-5.66*	-0.5	i	i	nt	nt	nt	nt	+	+	-266.5%*	77.0%*	i	i
Cc1cc(C(=O)N/N=C/c2cc(N=Nc3ccccc3)ccc2O)n[nH]1	i	i	-5.89*	-0.02	i	i	nt	nt	nt	nt	i	i	i	i	i	i
COc1ccc(Cl)cc1NC(=O)CN(C(=O)c1ccco1)C1CCCCC1	i	i	i	0.26	i	i	nt	nt	nt	nt	nt	nt	nt	nt	nt	nt
CCOC(=O)Nc1ccc2c(c1)N(C(=O)CCN1CCN(C)CC1)c1ccccc1S2	i	i	i	0.51	i	i	nt	nt	nt	nt	nt	nt	nt	nt	nt	nt
CCCN1C(=O)/C(=C/c2ccc(N3CCCC3)c(C)c2)NC1=S	58*	i	i	-4.02	i	62.5*	nt	nt	nt	nt	670.5%*	i	225.5%*	i	i	135.5%*
CC1CCN(CCCNC(=O)c2coc3nc4ccccc4nc23)CC1	i	i	-5.14*	-0.37	i	i	nt	nt	nt	nt	i	i	-15.5%*	45.5%*	i	i
CN(CCO)c1cc(N2CCN(C(=O)c3ccco3)CC2)c2nonc2c1[N+](=O)[O-]	i	i	i	0.77	i	i	nt	nt	nt	nt	nt	nt	nt	nt	nt	nt
CCOc1ccc(NC(=O)c2c(NC(=O)CN3CCN(C)CC3)sc3c2CCC3)cc1	i	i	-8.43*	-1.92	i	i	46.0%*	-25.8%*	i	-409.0%*	nt	nt	nt	nt	74.7%*	i
COc1ccc(CC(=O)NCCc2cnc[nH]2)cc1	i	i	i	0.68	i	i	nt	nt	nt	nt	nt	nt	nt	nt	nt	nt
COc1cc2c(cc1O)CC[n+]1cc3c(OC)c(OC)ccc3cc1-2	i	i	-7.41*	-0.08	i	i	i	-9.5%*	-66.5%*	i	nt	nt	nt	nt	i	i
Cc1ccc(C)c(N2C(=N)S/C(=C\c3ccc(-c4ccccc4C(=O)O)o3)C2=O)c1	i	i	i	-0.43	i	i	nt	nt	nt	nt	nt	nt	nt	nt	nt	nt

High-throughput results: PubChem BioAssay, Johns Hopkins Ion Channel Center
